Assay results taken from ChEMBL document CHEMBL1932994, “Structure-activity relationship studies of S1P agonists with a dihydronaphthalene scaffold” (Bioorg Med Chem Lett, 2012).

Legend:
[1] = target: Sphingosine 1-phosphate receptor 1 (Homo sapiens, UniProt P21453); assay: Agonist activity at human S1P1 receptor expressed in CHO cells assessed as induction of intracellular calcium level; format: functional, cell-based
Method in brief: (§1)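 Intracellular Ca²⁺ rise measured in CHO cells stably expressing human S1P₁ or S1P₃ receptor; EC₅₀ (nM) determined. Some values are the average of two assays.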

[2] = target: Sphingosine 1-phosphate receptor 3 (Homo sapiens, UniProt Q99500); assay: Agonist activity at human S1P3 receptor expressed in CHO cells assessed as induction of intracellular calcium level; format: functional, cell-based; method in brief: as §1
Mus musculus [3] = assay: Immunomodulatory activity in po dosed mouse assessed as reduction in peripheral lymphocyte count measured after 4 hrs; format: functional
Method in brief: (§2)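 Mice dosed orally over a dose titration; peripheral blood lymphocytes counted 4 h or 24 h after dosing. Each point is the mean % decrease versus vehicle controls (n = 5 per group, treated and control). ED₅₀ (mg/kg) derived from the titration.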

Mus musculus [4] = assay: Immunomodulatory activity in po dosed mouse assessed as reduction in peripheral lymphocyte count measured after 24 hrs; format: functional; method in brief: as §2
CHO = assay: Selectivity ratio of EC50 for human S1P3 receptor expressed in CHO cells to EC50 for S1P1 receptor expressed in CHO cells; format: cell-based
Method in brief: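 Ratio of EC₅₀ values from intracellular Ca²⁺ stimulation assays in CHO cells stably expressing human S1P₃ versus human S1P₁.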

[5] = AUC (0 to infinity) in rat at 1 mg/kg, iv; format: ADME, organism-based; set-up: time infinity, dose 1 mg/kg, route intravenous; conditions: plasma
[6] = AUC (0 to infinity) in rat at 1 mg/kg, po; format: ADME, organism-based; set-up: time infinity, dose 1 mg/kg, route oral; conditions: plasma
[7] = Cmax in rat at 1 mg/kg, po; format: ADME, organism-based; set-up: dose 1 mg/kg, route oral; conditions: in vivo
Plasma = assay: Plasma concentration in rat at 1 mg/kg, po; format: ADME, organism-based; set-up: dose 1 mg/kg, route oral; conditions: in vivo
[8] = Total clearance in rat at 1 mg/kg, iv; format: ADME, organism-based; set-up: dose 1 mg/kg, route intravenous; conditions: in vivo
[9] = Half life in rat at 1 mg/kg, iv; format: ADME, organism-based; set-up: dose 1 mg/kg, route intravenous; conditions: in vivo
[10] = Half life in rat at 1 mg/kg, po; format: ADME, organism-based; set-up: dose 1 mg/kg, route oral; conditions: in vivo
[11] = Volume of distribution at steady state in rat at 1 mg/kg, iv; format: ADME, organism-based; set-up: dose 1 mg/kg, route intravenous; conditions: in vivo, read-out: Vdss
[12] = Oral bioavailability in rat at 1 mg/kg; format: ADME, organism-based; conditions: in vivo
[13] = Tmax in rat at 1 mg/kg, po; format: ADME, organism-based; set-up: dose 1 mg/kg, route oral; conditions: in vivo
[14] = Oral bioavailability in rat at 1 mg/kg measured up to 24 hrs; format: ADME, organism-based; conditions: in vivo
[15] = AUC (0 to infinity) in rat at 1 mg/kg, iv measured up to 24 hrs; format: ADME, organism-based; set-up: time infinity, dose 1 mg/kg, route intravenous; conditions: plasma
[16] = AUC (0 to infinity) in rat at 1 mg/kg, po measured up to 24 hrs; format: ADME, organism-based; set-up: time infinity, dose 1 mg/kg, route oral; conditions: plasma

Chain of Sphingosine 1-phosphate receptor 1 (P21453 whole entry): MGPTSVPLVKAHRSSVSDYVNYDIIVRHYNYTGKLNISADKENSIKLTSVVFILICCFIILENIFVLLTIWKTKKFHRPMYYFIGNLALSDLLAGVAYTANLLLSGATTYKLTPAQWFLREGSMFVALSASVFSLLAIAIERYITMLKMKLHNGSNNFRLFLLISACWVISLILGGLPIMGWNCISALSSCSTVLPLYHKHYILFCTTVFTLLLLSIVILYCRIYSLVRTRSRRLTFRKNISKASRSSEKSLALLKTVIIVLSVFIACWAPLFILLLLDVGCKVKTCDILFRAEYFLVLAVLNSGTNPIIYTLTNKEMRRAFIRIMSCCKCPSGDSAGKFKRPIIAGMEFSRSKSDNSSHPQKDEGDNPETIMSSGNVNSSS
Chain of Sphingosine 1-phosphate receptor 3 (Q99500 whole entry): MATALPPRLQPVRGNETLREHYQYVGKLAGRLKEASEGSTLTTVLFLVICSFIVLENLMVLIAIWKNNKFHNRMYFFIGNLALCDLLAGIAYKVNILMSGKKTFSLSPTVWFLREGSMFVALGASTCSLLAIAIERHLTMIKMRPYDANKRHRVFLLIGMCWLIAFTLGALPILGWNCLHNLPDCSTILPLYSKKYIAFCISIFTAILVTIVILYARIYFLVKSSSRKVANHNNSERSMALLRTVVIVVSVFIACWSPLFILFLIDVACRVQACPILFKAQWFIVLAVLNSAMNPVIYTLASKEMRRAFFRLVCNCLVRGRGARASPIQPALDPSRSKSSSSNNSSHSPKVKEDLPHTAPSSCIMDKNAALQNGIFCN

SMILES | EC50 [1] | EC50 [2] | ED50 (Mus musculus [3]) | ED50 (Mus musculus [4]) | other results
CC1=C(CN2CC(C(=O)O)C2)CCc2cc(OCC(C)Cc3ccccc3)ccc21.Cl (racemic) | 0.66 nM | 20800 nM | 0.19 mg/kg | – | –
CC1=C(CN2CC(C(=O)O)C2)CCc2cc(OC[C@H](C)Cc3ccc(F)cc3)ccc21.Cl | 0.85 nM | 11000 nM | – | 0.55 mg/kg | –
CC1=C(CN2CC(C(=O)O)C2)CCc2cc(OCCCc3ccccc3)ccc21.Cl | 3 nM | 5000 nM | 0.4 mg/kg | – | –
CC1=C(CN2CC(C(=O)O)C2)CCc2cc(OCCC(C)c3ccccc3)ccc21.Cl (racemic) | 0.6 nM | 22000 nM | > 0.3 mg/kg | – | –
CC1=C(CN2CC(C(=O)O)C2)CCc2cc(OCCCc3ccccc3F)ccc21.Cl | 2.7 nM | 2900 nM | 0.13 mg/kg | 0.75 mg/kg | –
CC1=C(CN2CC(C(=O)O)C2)CCc2cc(OC[C@H](Cc3ccc(F)cc3)C(C)C)ccc21.Cl | 4.5 nM | > 30000 nM | – | 0.68 mg/kg | –
CC1=C(CN2CC(C(=O)O)C2)CCc2cc(OCC(C)(C)Cc3ccccc3)ccc21 | 20 nM | > 30000 nM | – | – | –
CC1=C(CN2CC(C(=O)O)C2)CCc2cc(OC[C@@H](C)Cc3ccc(Cl)cc3)ccc21.Cl | 0.55 nM | 8200 nM | – | 0.095 mg/kg | Ratio EC50 (CHO): 15000; AUC(0-inf) [5]: 9000 ng·h/mL; AUC(0-inf) [6]: 5500 ng·h/mL; Cmax [7]: 184 ng/mL; Cp (Plasma): 87 ng/mL; clearance [8]: 2 mL/min/kg; half-life [9]: 27 h; half-life [10]: 20 h; Vd [11]: 3.9 L/kg; bioavailability [12]: 62%; Tmax [13]: 4.7 h
CC1=C(CN2CC(C(=O)O)C2)CCc2cc(OC(C)CCc3ccccc3)ccc21 (stereo unspecified) | 20 nM | 14000 nM | – | – | –
CC1=C(CN2CC(C(=O)O)C2)CCc2cc(OC[C@@H](C)Cc3ccc(F)cc3)ccc21.Cl | 0.37 nM | 9450 nM | – | 0.22 mg/kg | Cmax [7]: 103 ng/mL; Cp (Plasma): 69 ng/mL; clearance [8]: 4 mL/min/kg; half-life [9]: 19 h; half-life [10]: 57 h; Vd [11]: 5.7 L/kg; Tmax [13]: 4.7 h; bioavailability [14]: 75%; AUC(0-inf) [15]: 2600 ng·h/mL; AUC(0-inf) [16]: 2000 ng·h/mL
CC1=C(CN2CC(C(=O)O)C2)CCc2cc(OCCCc3cccc(F)c3)ccc21.Cl | 4 nM | 3900 nM | 0.15 mg/kg | 0.69 mg/kg | –
CC1=C(CN2CC(C(=O)O)C2)CCc2cc(OCCCCc3ccccc3)ccc21 | – | – | – | – | AUC(0-inf) [6]: 3800 ng·h/mL; Cp (Plasma): 53 ng/mL; half-life [10]: 17 h; bioavailability [12]: 85%; Tmax [13]: 4.7 h
CC[C@H](COc1ccc2c(c1)CCC(CN1CC(C(=O)O)C1)=C2C)Cc1ccc(F)cc1.Cl | 1.1 nM | 29300 nM | – | 0.77 mg/kg | –
CC1=C(CN2CC(C(=O)O)C2)CCc2cc(OCCCc3ccc(F)cc3)ccc21.Cl | 0.84 nM | 3200 nM | 0.055 mg/kg | 0.25 mg/kg | AUC(0-inf) [5]: 5400 ng·h/mL; AUC(0-inf) [6]: 5700 ng·h/mL; Cmax [7]: 159 ng/mL; Cp (Plasma): 88 ng/mL; clearance [8]: 3.2 mL/min/kg; half-life [9]: 21 h; half-life [10]: 24 h; Vd [11]: 5.3 L/kg; bioavailability [12]: 106%; Tmax [13]: 4.7 h
